Measurements taken from ChEMBL document CHEMBL1154263, “Gamma-lactones and ent-eudesmane sesquiterpenes from the endophytic fungus Eutypella sp. BCC 13199” (J Nat Prod, 2009).
Calls of active or inactive are those of the source. No cut-off for these calls is given here.

Legend:
[1] = test system: KB; experiment: Cytotoxicity against human KB cells by resazurin microplate assay; type: functional, cell-based
Procedure, shortened: (§1)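 Resazurin microplate assay on human tumour cell lines: KB (oral epidermoid carcinoma), MCF-7 (breast cancer) and NCI-H187 (small-cell lung cancer).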

[2] = test system: Candida albicans; experiment: Antifungal activity against Candida albicans; type: functional, organism-based
[3] = test system: NCI-H187; experiment: Cytotoxicity against human NCI-H187 cells by resazurin microplate assay; type: functional, cell-based; procedure, shortened: as §1
[4] = test system: Pyricularia grisea; experiment: Antifungal activity against Magnaporthe grisea; type: functional, organism-based
[5] = test system: MCF7; experiment: Cytotoxicity against human MCF7 cells by resazurin microplate assay; type: functional, cell-based; procedure, shortened: as §1
[6] = test system: Mycobacterium tuberculosis; experiment: Antituberculosis activity against Mycobacterium tuberculosis H37Ra; type: functional, organism-based
[7] = test system: Vero; experiment: Cytotoxicity against african green monkey Vero cells after 8 days by green fluorescent protein microplate assay; type: cell-based; settings: Chlorocebus sabaeus, 192 h
Procedure, shortened: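 Vero cells (African green monkey kidney fibroblasts); cytotoxicity read by green fluorescent protein microplate assay (GFPMA).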

[8] = test system: Plasmodium falciparum; experiment: Antimalarial activity against Plasmodium falciparum K1; type: functional, organism-based

| Structure (SMILES) | IC50 [1] [µM] | Activity [2] | IC50 [3] [µM] | Activity [4] | IC50 [5] [µM] | Activity [6] | IC50 [7] [µM] | Activity [8] |
| --- | --- | --- | --- | --- | --- | --- | --- | --- |
| C=C1CCC(=O)[C@@]2(C)CC[C@H](C(C)(C)O)C[C@H]12 | 32 | inactive | 11 | inactive | 20 | inactive | 32 | inactive |
| C=C1CC[C@H](O)[C@@]2(C)CC[C@H](C(C)(C)O)C[C@H]12 | > 210 | inactive | > 210 | inactive | > 210 | inactive | > 210 | inactive |
| COc1cccc2c1C(=O)c1c(O)c3c(c(O)c1C2=O)C[C@@](O)(C(=O)CO)C[C@@H]3O[C@H]1C[C@H](N)[C@H](O)[C@H](C)O1 [DOXORUBICIN] | 0.28 | – | 0.25 | – | – | – | – | – |
| Cc1c2ccncc2c(C)c2c1[nH]c1ccccc12 [ELLIPTECINE] | 2.5 | – | 3.6 | – | – | – | 5.5 | – |
| O=C/C=C/C=C1/C(=O)O[C@H](/C=C/CO)[C@H]1O [EUTYPELLIN A] | 38 | inactive | 12 | inactive | 84 | inactive | 88 | inactive |
| O=C1O[C@H](/C=C/CO)[C@@H](O)/C1=C\C=C\CO [EUTYPELLIN B] | 144 | inactive | 206 | inactive | > 221 | inactive | > 221 | inactive |
